# Source: ChEMBL document CHEMBL1140346 (J Med Chem, 2005)
# Experiments:
# [1] = target: Dipeptidyl peptidase 4 (Rattus norvegicus) (UniProt P14740); experiment: Ex vivo percent inhibition of Dipeptidyl peptidase IV in rat plasma after 4 hr at 4 umol/kg peroral dose; assay type: functional, cell-free
# [2] = target: Dipeptidyl peptidase 4 (Rattus norvegicus) (UniProt P14740); experiment: Ex vivo percent inhibition of Dipeptidyl peptidase IV in rat plasma after 30 min at 4 umol/kg peroral dose; assay type: functional, cell-free
# [3] = target: Dipeptidyl peptidase 4 (Rattus norvegicus) (UniProt P14740); experiment: Ex vivo Dipeptidyl peptidase IV inhibition in rat plasma after 4 hr 4 umol/kg peroral dose; assay type: functional, cell-free
# [4] = Oral bioavailability in rat; assay type: ADME, organism-based; conditions: in vivo
# Summary of the method: (§1)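 Fasted adult male Sprague-Dawley rats (250–300 g), jugular-cannulated, given 10 mg/kg in water as iv bolus or oral gavage (n = 2 per route); serial heparinized blood to 12 h, plasma acetonitrile-precipitated and quantified by LC/MS. AUC by trapezoidal (oral) or log-linear (iv) integration; F = mean oral AUC / mean iv AUC.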
# [5] = target: Dipeptidyl peptidase 4 (Rattus norvegicus) (UniProt P14740); experiment: Effective dose for inhibition of Dipeptidyl peptidase IV in prediabetic rat model after 6 hr; assay type: functional
# Summary of the method: (§2)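 Fasted normal male Sprague-Dawley rats given oral doses; plasma (EDTA) taken 0.5, 2, 4 or 6 h postdose and DPP-IV activity read with fluorogenic Ala-Pro-AFC (0.1 mM, 50 mM Hepes/140 mM NaCl, ex 360/em 530 nm, initial 20 min rate). ED50 = 50% inhibitory dose from percent inhibition vs dose plot at each time point.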
# [6] = target: Dipeptidyl peptidase 4 (Rattus norvegicus) (UniProt P14740); experiment: Effective dose for inhibition of Dipeptidyl peptidase IV in prediabetic rat model after 2 hr; assay type: functional; conditions: in the assay text read “fasted normal Sprague-Dawley rat” for “prediabetic rat model”; summary of the method: as §2
# [7] = target: Dipeptidyl peptidase 4 (Rattus norvegicus) (UniProt P14740); experiment: Effective dose for inhibition of Dipeptidyl peptidase IV in prediabetic rat model after 4 hr; assay type: functional; conditions: in the assay text read “fasted normal Sprague-Dawley rat” for “prediabetic rat model”; summary of the method: as §2
# [8] = target: Dipeptidyl peptidase 4 (Rattus norvegicus) (UniProt P14740); experiment: Effective dose for inhibition of Dipeptidyl peptidase IV in prediabetic rat model after 0.5 hr; assay type: functional; conditions: in the assay text read “fasted normal Sprague-Dawley rat model” for “prediabetic rat model”; summary of the method: as §2
# [9] = Half life in rat; assay type: ADME; conditions: in vivo; summary of the method: as §1
# Cytochrome P450 3A4 = Cytochrome P450 3A4 (Homo sapiens, UniProt P08684); experiment: Inhibitory concentration against Cytochrome 450 3A4; assay type: ADME
# Cytochrome P450 3A4, sequence (P08684 whole entry): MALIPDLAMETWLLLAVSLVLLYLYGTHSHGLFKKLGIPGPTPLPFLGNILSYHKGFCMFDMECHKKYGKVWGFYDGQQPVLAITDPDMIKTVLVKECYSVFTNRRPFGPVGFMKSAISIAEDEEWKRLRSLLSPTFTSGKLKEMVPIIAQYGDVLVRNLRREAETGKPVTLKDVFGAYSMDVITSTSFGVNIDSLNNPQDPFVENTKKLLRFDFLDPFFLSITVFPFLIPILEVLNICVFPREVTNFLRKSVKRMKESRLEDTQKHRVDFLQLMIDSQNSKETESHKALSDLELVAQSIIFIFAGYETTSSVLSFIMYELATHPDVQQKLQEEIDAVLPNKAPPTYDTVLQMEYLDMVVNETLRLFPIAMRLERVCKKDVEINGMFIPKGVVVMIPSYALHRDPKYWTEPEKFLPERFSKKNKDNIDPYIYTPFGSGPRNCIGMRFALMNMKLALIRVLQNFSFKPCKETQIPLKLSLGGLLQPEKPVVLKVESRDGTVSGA
# Dipeptidyl peptidase 4 = Dipeptidyl peptidase 4 (Homo sapiens, UniProt P27487); experiment: In vitro inhibition constant against human Dipeptidyl peptidase IV
# Dipeptidyl peptidase 4, sequence (P27487 whole entry): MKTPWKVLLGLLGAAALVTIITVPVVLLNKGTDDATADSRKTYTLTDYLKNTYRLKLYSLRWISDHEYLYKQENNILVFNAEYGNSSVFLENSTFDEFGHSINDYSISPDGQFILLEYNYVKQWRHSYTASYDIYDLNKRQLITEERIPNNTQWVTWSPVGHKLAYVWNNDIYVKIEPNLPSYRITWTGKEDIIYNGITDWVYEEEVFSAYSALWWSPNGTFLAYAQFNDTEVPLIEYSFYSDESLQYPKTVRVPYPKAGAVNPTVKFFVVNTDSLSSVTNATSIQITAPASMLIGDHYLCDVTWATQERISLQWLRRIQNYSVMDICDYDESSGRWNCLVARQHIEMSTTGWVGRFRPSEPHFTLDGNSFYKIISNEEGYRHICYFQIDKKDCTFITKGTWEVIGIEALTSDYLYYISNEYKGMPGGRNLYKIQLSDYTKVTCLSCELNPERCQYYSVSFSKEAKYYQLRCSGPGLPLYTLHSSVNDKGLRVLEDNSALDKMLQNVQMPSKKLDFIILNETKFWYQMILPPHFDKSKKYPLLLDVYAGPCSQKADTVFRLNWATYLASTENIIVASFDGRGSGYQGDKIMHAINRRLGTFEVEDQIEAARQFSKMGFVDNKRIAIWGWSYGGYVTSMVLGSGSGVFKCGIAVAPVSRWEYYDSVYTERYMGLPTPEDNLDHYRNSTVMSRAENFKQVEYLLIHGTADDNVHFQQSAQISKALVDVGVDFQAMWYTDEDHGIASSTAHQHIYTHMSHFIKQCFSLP
# Summary of the method: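 Recombinant human DPP-IV expressed in CHO-DG44 cells, purified by anion exchange, gel filtration and MonoQ. […] IC50 from Hill fit (Morrison where needed), converted to Ki assuming competitive inhibition; mean ± SEM, ≥ triplicate.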
# Dipeptidyl peptidase 4 (Rattus norvegicus), sequence (P14740 whole entry, looked up): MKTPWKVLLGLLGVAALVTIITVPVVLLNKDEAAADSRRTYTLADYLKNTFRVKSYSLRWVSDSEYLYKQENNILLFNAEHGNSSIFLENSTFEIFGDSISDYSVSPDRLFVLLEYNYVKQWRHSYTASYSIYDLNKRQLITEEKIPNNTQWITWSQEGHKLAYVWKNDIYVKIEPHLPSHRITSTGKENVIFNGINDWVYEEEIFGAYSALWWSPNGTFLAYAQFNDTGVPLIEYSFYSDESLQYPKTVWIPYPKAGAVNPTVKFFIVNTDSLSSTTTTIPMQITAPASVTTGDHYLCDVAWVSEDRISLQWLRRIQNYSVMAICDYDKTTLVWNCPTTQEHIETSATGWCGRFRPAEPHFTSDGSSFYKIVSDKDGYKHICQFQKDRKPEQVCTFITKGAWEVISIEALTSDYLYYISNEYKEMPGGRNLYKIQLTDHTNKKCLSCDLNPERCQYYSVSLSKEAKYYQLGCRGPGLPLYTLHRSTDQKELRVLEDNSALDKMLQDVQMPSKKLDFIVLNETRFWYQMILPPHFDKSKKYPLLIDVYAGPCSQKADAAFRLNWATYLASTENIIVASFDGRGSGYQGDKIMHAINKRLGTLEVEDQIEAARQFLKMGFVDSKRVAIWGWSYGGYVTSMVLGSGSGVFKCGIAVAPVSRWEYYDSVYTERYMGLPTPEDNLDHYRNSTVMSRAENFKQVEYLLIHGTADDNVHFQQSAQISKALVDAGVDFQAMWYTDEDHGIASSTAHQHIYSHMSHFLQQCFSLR
Compound,inhibition [1] [%],inhibition [2] [%],further results
C=CC1([C@H](N)C(=O)N2[C@H](C#N)C[C@@H]3C[C@@H]32)CCCCC1,60,76,–
N#C[C@@H]1C[C@@H]2C[C@@H]2N1C(=O)[C@@H](N)C1(CO)CCCC1,56,69,bioavailability [4]: 59%; ED50 ([5]; in the assay text read “fasted normal Sprague-Dawley rat” for “prediabetic rat model”): 11 µmol/kg; ED50 [6]: 3.2 µmol/kg; ED50 [7]: 5 µmol/kg; ED50 [8]: 0.4 µmol/kg
N#C[C@@H]1C[C@@H]2C[C@@H]2N1C(=O)[C@@H](N)C12CC3CC(O)(CC(O)(C3)C1)C2,–,62,inhibition [3]: 57%
C=CC1([C@H](N)C(=O)N2[C@H](C#N)C[C@@H]3C[C@@H]32)CCC1,32,42,–
CCC(C)(C)[C@H](N)C(=O)N1[C@H](C#N)C[C@@H]2C[C@@H]21,0,0,–
CCC1([C@H](N)C(=O)N2[C@H](C#N)C[C@@H]3C[C@@H]32)CCCC1,44,40,–
N#C[C@@H]1C[C@@H]2C[C@@H]2N1C(=O)[C@@H](N)C1(CO)CCC1,17,36,–

# More lines, main results first:
inhibition [1] [%],inhibition [2] [%],Compound,further results
20,39,C=CC(CC)(CC)[C@H](N)C(=O)N1[C@H](C#N)C[C@@H]2C[C@@H]21,–
–,80,N#C[C@@H]1C[C@@H]2C[C@@H]2N1C(=O)[C@@H](N)C12CC3CC(CC(F)(C3)C1)C2,inhibition [3]: 61%
10,13,C=CC(C)(C)[C@H](N)C(=O)N1[C@H](C#N)C[C@@H]2C[C@@H]21,–
–,87,N#C[C@@H]1C[C@@H]2C[C@@H]2N1C(=O)[C@@H](N)C12CC3CC(CC(O)(C3)C1)C2 [SAXAGLIPTIN ANHYDROUS],bioavailability [4]: 75%; inhibition [3]: 87%; ED50 ([5]; in the assay text read “fasted normal Sprague-Dawley rat model” for “prediabetic rat model”): 0.5 µmol/kg; ED50 [6]: 0.2 µmol/kg; ED50 [7]: 0.3 µmol/kg; ED50 [8]: 0.12 µmol/kg; half-life [9]: 2.1 h
–,84,N#C[C@@H]1C[C@@H]2C[C@@H]2N1C(=O)[C@@H](N)C12CC3CC(CC(C3)C1)C2,IC50 (Cytochrome P450 3A4): 20 µM; bioavailability [4]: 2%; inhibition [3]: 83%
64,71,C=CC1([C@H](N)C(=O)N2[C@H](C#N)C[C@@H]3C[C@@H]32)CCCC1,bioavailability [4]: 5.3%; Ki (Dipeptidyl peptidase 4): 0.0039 µM
66,77,C=CC1([C@H](N)C(=O)N2[C@H](C#N)C[C@@H]3C[C@@H]32)CCCCCC1,–
8,17,N#C[C@@H]1C[C@@H]2C[C@@H]2N1C(=O)[C@@H](N)C1(CO)CCCCC1,–
